In ChEMBL document CHEMBL4382230, “Structure-activity relationships, biological evaluation and structural studies of novel pyrrolonaphthoxazepines as antitumor agents” (Eur J Med Chem, 2019):
Values after ≈ are worked out from the molar mass of the structure shown. Active and inactive are the calls of the source. The calls are words filed in the database; no cut-off is given here.

What was measured:
PC-9 [1] = assay: Induction of apoptosis in human PC9 cells assessed as reduction in cyclin D1 expression at 10 uM after 18 hrs by Western blot analysis; type: functional, cell-based
Outline: (§1)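 PC9 and HCC827 maintained in DMEM with 10% FBS, then exposed to 10 μM compound for 18 h in 5% serum. Caspase 3 activation and cell cycle proteins examined by western blot.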

Tubulin (Homo sapiens) [2] = biological target: T1, Tubulin (Homo sapiens) (UniProt P68371+Q9H4B7+P0DPH7+P68366+Q13509+Q71U36+P04350+Q3ZCM7+P07437+P68363+Q9BQE3+Q6PEY2+Q13885+Q9BVA1+Q9BUF5); assay: Binding affinity to tubulin (unknown origin) by analytical ultracentrifugation
NCI-H929 = assay: Cytotoxicity against human NCI-H929 cells after 48 hrs by MTT assay; type: functional, cell-based; conditions: NCI-H929, 48 h
Outline: (§2)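 Cells (NCI-H929 in RPMI-1640 GlutaMAX; SCC4 in DMEM GlutaMAX; 10% FBS, 37 °C, 5% CO2) treated with increasing concentrations for 48 h. IC50 is the mean of three independent experiments.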

[3] = Chemical stability of compound in pH 3 aqueous solution assessed as compound remaining after 24 hrs by HPLC analysis; type: physicochemical; conditions: read-out: Stability
B16-F1 = assay: Cytotoxicity against mouse B16-F1 cells assessed as reduction in cell survival at 0.1 to 10 uM after 18 hrs by MTT assay; type: functional, cell-based
Outline: (§3)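 Seeded at 2,500 cells/well in medium with 10% serum. After adhesion, exposed to 0.1, 1 and 10 μM in medium with 5% serum for 18 h. Medium then replaced with fresh medium containing 1.2 mM MTT for 4 h; formazan dissolved in DMSO, absorbance at 540 nm. Results given as % of basal response.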

[4] = Solubility of compound in pH 3 aqueous solution after 12 hrs by HPLC analysis; type: physicochemical
HCC827 [5] = assay: Induction of apoptosis in human HCC827 cells assessed as increase in caspase-3 expression at 10 uM after 18 hrs by Western blot analysis; type: functional, cell-based; outline: as §1
PC-9 [6] = assay: Cytotoxicity against human PC9 cells assessed as reduction in cell survival at 0.1 to 10 uM after 18 hrs by MTT assay; type: functional, cell-based; outline: as §3
HL-60 [7] = assay: Cell cycle arrest in human HL60 cells assessed as accumulation of cells at G2/M phase at 10 uM after 24 hrs by propidium iodide staining-based flow cytometric analysis; type: functional
Outline: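 HL-60 exposed to 10 μM for 24 h, vehicle 0.1% DMSO. Cells plated at 2×10^5 cells/mL, stained in PBS with 0.1% sodium citrate, 0.1% NP40 and propidium iodide for 30 min at room temperature in the dark. DNA content by flow cytometry; G2/M fraction reported.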

NB-4 = assay: Induction of differentiation in human NB4 cells at 500 nM after 24 hrs in presence of ATRA by CD11c staining-based flow cytometric analysis; type: functional, cell-based
Outline: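 NB4 exposed to 0.5 μM compound together with 1 μM ATRA for 24 h. Cells stained with PE-conjugated CD11c (mouse IgG1-PE control) for 1 h at 4 °C in the dark, washed, resuspended in PBS with propidium iodide (0.25 μg/mL), then analysed by flow cytometry. Biological triplicates, mean ± S.E.M.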

[8] = Cytotoxicity against human A2780AD cells after 48 hrs by MTT assay; type: functional, cell-based
Outline: (§4)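 Cells seeded at 12,000 to 17,000 per well depending on line, incubated overnight, then given serial dilutions of ligand for 48 h. MTT at 2.5 mg/mL added for 4 h at 37 °C, formazan solubilized overnight (10% SDS, 45% dimethylformamide, pH 5.5), absorbance read at 595/690 nm. IC50 from log-dose response curves; mean ± SE of three independent assays.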

HL-60 [9] = assay: Induction of autophagy in serum starved human HL60 cells assessed as increase in LC3B-2 levels at 10 uM after 105 mins by immunoblot analysis; type: functional, cell-based
Outline: (§5)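 HL-60 in serum-supplemented RPMI 1640, or starved in Earle's Balanced Salts for 15 min beforehand, then treated with 10 μM compound with or without 40 μM chloroquine for 1 h 45 min or 16 h. LC3B-II measured by immunoblot, densitometry normalized to actin, three independent experiments, Student's T-test.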

NIH3T3 [10] = assay: Cytotoxicity against mouse NIH/3T3 cells after 48 hrs by MTT assay; type: cell-based; conditions: NIH3T3, 48 h; outline: as §4
[11] = Ratio of IC50 for human A2780AD cells to IC50 for human A2780 cells; type: functional
Outline: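 Relative resistance: IC50 in the P-gp overexpressing resistant line divided by IC50 in the parental line. Both IC50s came from the 48 h MTT assay (serial dilutions, absorbance at 595/690 nm, log-dose response curves, three independent assays).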

Tubulin (Homo sapiens) [12] = biological target: T1, Tubulin (Homo sapiens); assay: Inhibition of tubulin (unknown origin) polymerization at 27.5 uM measured over 70 mins by turbidity method; type: protein-complex assay
Outline: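 Tubulin at 25 µM in GAB buffer (10 mM sodium phosphate, 30% glycerol, 1 mM EGTA, 6 mM MgCl2, 1 mM GTP, pH 6.7) with 27.5 µM compound or DMSO vehicle. Turbidity is read at 355 nm for 70 min at 37 °C. Data are normalized to the initial stable absorbance plateau to correct for compound absorbance.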

HCC827 [13] = assay: Induction of apoptosis in human HCC827 cells assessed as increase in p21 expression at 10 uM after 18 hrs by Western blot analysis; type: functional, cell-based; outline: as §1
HL-60 [14] = assay: Induction of autophagy in human HL60 cells assessed as increase in LC3B-2 levels at 10 uM after 105 mins in presence of lysosomal inhibitor chloroquine by immunoblot analysis; type: functional, cell-based; outline: as §5
Ca9-22 [15] = assay: Cytotoxicity against human Ca9-22 cells after 48 hrs by MTT assay; type: functional, cell-based; conditions: Ca9-22, 48 h
HL-60 [16] = assay: Induction of autophagy in human HL60 cells assessed as […] in LC3B-2 levels at 10 uM after 16 hrs in presence of lysosomal inhibitor chloroquine by immunoblot analysis; type: functional, cell-based; outline: as §5
[17] = Apparent solubility of compound in sodium phosphate buffer at 15 uM after 20 mins; type: physicochemical
SCC-4 = assay: Cytotoxicity against human SCC4 cells after 48 hrs by MTT assay; type: functional, cell-based; conditions: SCC-4, 48 h; outline: as §2
HCC827 [18] = assay: Cytotoxicity against human HCC827 cells assessed as reduction in cell survival at 0.1 to 10 uM after 50 to 60 hrs by MTT assay; type: functional, cell-based
Ca9-22 [19] = assay: Cytotoxicity against human Ca9-22 cells after 24 hrs by MTT assay; type: functional, cell-based; conditions: Ca9-22, 24 h
PC-9 [20] = assay: Induction of apoptosis in human PC9 cells assessed as increase in p21 expression at 10 uM after 18 hrs by Western blot analysis; type: functional, cell-based; outline: as §1
NIH3T3 [21] = assay: Cytotoxicity against mouse NIH/3T3 cells harboring MDR G185 after 48 hrs by MTT assay; type: functional, cell-based; conditions: NIH3T3, 48 h; outline: as §4
HCC827 [22] = assay: Induction of apoptosis in human HCC827 cells assessed as reduction in cyclin D1 expression at 10 uM after 18 hrs by Western blot analysis; type: functional, cell-based; outline: as §1

CC(=O)OC1=C(c2cccc3ncccc23)Oc2cc3ccccc3cc2-n2cccc21
Activity (PC-9 [1]): Active
Kb (Tubulin (Homo sapiens) [2]): 7 ×10⁷ /M
IC50 (NCI-H929): 363 nM
remaining at 24 h [3]: 65%
Activity (B16-F1): Active
solubility at 12 h [4]: 210 µM (≈ 88 µg/mL)
Activity (HCC827 [5]): Active
Activity (PC-9 [6]): Active
Activity (HL-60 [7]): Active
Activity (NB-4): Active
IC50 [8]: 92 nM
Activity (HL-60 [9]): Active
IC50 (NIH3T3 [10]): 42 nM
Ratio IC50 [11]: 1.15
inhibition (Tubulin (Homo sapiens) [12]): Active
Activity (HCC827 [13]): Active
Activity (HL-60 [14]): Active
IC50 (Ca9-22 [15]): 13400 nM
Activity (HL-60 [16]): Active
solubility at 20 min, 15 µM [17]: 0.17 µM (≈ 0.0711 µg/mL)
IC50 (SCC-4): 222 nM
Activity (HCC827 [18]): inactive
IC50 (Ca9-22 [19]): 31600 nM
Activity (PC-9 [20]): Active
IC50 (NIH3T3 [21]): 84 nM
Activity (HCC827 [22]): Active
